# Source: PubChem
# ANO1 activ: TMEM16A chloride channel activators or potentiators, primary screen, cell-based, HTS; AID 623877, 2012; B-score at 10 µM; hit rate 0.3% among 340,000; HEK293 TMEM16A/YFP-H148Q/I152L, iodide quench fluorescence; active compounds read low; Anoctamin-1 (Mus musculus), Q8BHY3;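 active = fluorescence-ratio B-score plate-corrected deviation score at least 3 library SD below zero, with starting fluorescence score within 5 deviations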;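 also: channel opened by trigger with iodide after compound preincubation; score built on the fluorescence ratio of max minus min over baseline; more negative score means more quench and so TMEM16A activation or potentiation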
# TMEM16A inh: TMEM16A chloride channel inhibitors, primary screen, cell-based, HTS; Anoctamin-1 (Mus musculus), Q8BHY3; HEK293 TMEM16A/YFP iodide influx fluorescence, ionomycin; normalized B-score (activity score, 25-100; higher = stronger inhibition) at 10 µM; hit rate 1.2% among 310,000;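 active = ratio plate-corrected score three or more library SD toward inhibition, starting fluorescence score within five deviations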;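 also: score derived from kinetic fluorescence span divided by baseline fluorescence per well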
# CHT allo act: CHT positive allosteric modulators, primary screen, cell-based, membrane potential dye, choline EC20. hit rate 0.49% among 310,000. B-score at 10 µM. High affinity choline transporter 1 (Homo sapiens), Q9GZV3. AID 488977, 2010. CHT-expressing cells; active compounds read high; LV-AA mutant CHT in HEK293 cells;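 active = initial fluorescence not abnormally high and integrated response B-score, plate-corrected, over 3 SD above library mean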
# Target sequence (Q9GZV3 whole entry, looked up): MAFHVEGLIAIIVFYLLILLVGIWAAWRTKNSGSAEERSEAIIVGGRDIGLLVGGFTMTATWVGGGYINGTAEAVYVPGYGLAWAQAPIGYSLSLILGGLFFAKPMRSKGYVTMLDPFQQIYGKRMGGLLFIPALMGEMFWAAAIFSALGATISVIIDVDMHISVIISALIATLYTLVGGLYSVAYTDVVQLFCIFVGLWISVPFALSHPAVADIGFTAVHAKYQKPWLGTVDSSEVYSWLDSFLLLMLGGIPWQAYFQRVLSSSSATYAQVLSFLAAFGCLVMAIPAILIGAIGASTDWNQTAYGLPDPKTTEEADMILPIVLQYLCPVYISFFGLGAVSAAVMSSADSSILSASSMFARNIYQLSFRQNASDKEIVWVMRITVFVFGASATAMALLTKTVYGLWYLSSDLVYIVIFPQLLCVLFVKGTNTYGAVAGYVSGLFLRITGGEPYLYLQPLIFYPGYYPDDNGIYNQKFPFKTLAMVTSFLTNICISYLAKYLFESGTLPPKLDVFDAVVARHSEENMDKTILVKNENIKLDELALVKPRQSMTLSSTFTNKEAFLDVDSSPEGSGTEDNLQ
# IMP-1 inhibitor: IMP-1 metallo-beta-lactamase inhibitors, primary screen, biochemical, epi-absorbance readout, Pseudomonas aeruginosa enzyme. purified IMP-1, nitrocefin hydrolysis, epi-absorbance fluorescence. inhibition, % at 5.6 µM. hit rate 0.45% among 290,000. AID 1556, 2009;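 active = inhibition above the mean plus 3 SD of all compounds in the same screening run, cut at about 4.5% in these data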;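 also: 0% = IMP-1 with DMSO and 100% = DMSO wells lacking enzyme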
#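 assay system = purified recombinant IMP-1 metallo-beta-lactamase enzyme | schedule = 15 min preincubation plus 25 min reaction at 25 °C | signal = Epi-absorbance fluorescence, 480 nm excitation, 530 nm emission | read-out basis = percent inhibition from optical density relative to buffer-blank wells | controls = IMP-1 with DMSO as 0%, enzyme-free DMSO as 100%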
# VIM-2 inhibitor: VIM-2 metallo-beta-lactamase inhibitors, primary screen, biochemical, epi-absorbance readout, Pseudomonas aeruginosa enzyme; purified VIM-2, nitrocefin hydrolysis, epi-absorbance fluorescence; inhibition, % at 5.6 µM; hit rate 0.89% among 290,000; AID 1527, 2009;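 active = inhibition above the mean of all tested compounds plus 3 SD, cutoff set per screening run, cut at about 7.5% in these data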;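 also: red hydrolysis product quenches plate fluorescence so inhibitors raise well fluorescence; 0% = enzyme with DMSO and 100% = DMSO without enzyme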
# CHT inh: inhibitors of human choline transporter CHT; CHT-expressing cells, membrane potential dye, choline response; active compounds read low; hit rate 0.86% among 310,000; AID 488975, 2010; B-score at 10 µM;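 active = B-score over 3 SD under the library average, and starting fluorescence ratio not unusually high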;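 also: choline stimulus applied at its EC90 after an EC20 pre-addition; B-score computed on integrated fluorescence ratio after choline addition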
# The depositor's hits bear a star; i = inactive; . = no result given. Rows were chosen to be rich in hits. Some 3.4% of all compounds tested hit in one or more screens of this group.
SMILES,ANO1 activ,TMEM16A inh,CHT allo act,IMP-1 inhibitor,VIM-2 inhibitor,CHT inh
CCOC(=O)c1oc2ccc(CNC3CCCCC3)c(Cl)c2c1C,i,i,i,-3,-3,i
CN(Cc1ccccc1F)c1ncnc2sccc12,i,i,i,-3,-1,i
Cc1ccc(NS(=O)(=O)c2ccc(NC(=O)CSc3ccc(Cl)cc3)cc2)c(C)c1,i,25*,i,-2,-1,i
Cc1nn(CCc2n[nH]c(=S)n2-c2ccc(F)c(Cl)c2)c(C)c1[N+](=O)[O-],i,i,i,-2,9.7*,i
O=C(NCCCn1ccnc1)C(=O)NCC1OCCN1S(=O)(=O)c1ccc(F)cc1 (stereo unspecified),i,i,i,10*,-2,i
CCC1Oc2ccc(C)cc2N(CC(=O)N(Cc2cccnc2)Cc2cccc(F)c2)C1=O (stereo unspecified),i,100*,i,0,-2,i
COc1ccc(OCCCC(=O)N2CCCc3ccccc32)cc1,-6.4*,i,i,-3,-2,i
Nc1c(C(=O)Nc2ccccc2)sc2nc(-c3cccnc3)ccc12,.,i,i,-4,-1,-4.9*
CCCCn1ccnc1C(=O)c1cccc(S(=O)(=O)N2CC(C)CC(C)C2)c1 (stereo unspecified),i,100*,i,-4,-1,i
CCN1CCN(c2nnc(-c3ccc(F)cc3)c3ccccc23)CC1,i,i,i,-2,1,i
Cc1c(C)c2c(OCC(=O)N3CCC(C(=O)O)CC3)cc3c(c2oc1=O)CCC(C)(C)O3,i,i,i,0,0,i
O=C(O)CC(C(=O)O)N1C(=O)/C(=C/c2ccc(-c3nc4ccccc4s3)o2)SC1=S (stereo unspecified),-7.7*,i,i,5.6*,-1,i
Cc1ccc(C(=O)Nc2cccc(C(=O)NC3CCCCC3)c2)cc1,i,i,i,-3,-2,i
Cc1ccc(COC(=O)c2cc([N+](=O)[O-])ccc2N2CCOCC2)cc1,i,i,6.4*,-1,0,i
CCc1ccc(OCC(=O)NNCC(=O)Nc2ccc(OC)cc2)cc1,i,.,.,.,.,.
COc1cccc(/C=N/N(C)C2=NS(=O)(=O)c3ccccc32)c1O,i,i,i,-2,9.5*,i
Cc1cccn2c(=O)c3cc(C(=O)N4CCCCC4)sc3nc12,i,i,i,-2,12*,i
Cc1ccc(CSCCNC(=O)c2ccc(Cl)c(S(=O)(=O)N3CCOCC3)c2)cc1,i,25*,i,0,1,i
Cc1cccc(C(=O)NNC(=O)C2CC2)c1,i,i,i,-2,8.7*,i
C/C(=N\N=C1\NC(=O)C(CC(=O)Nc2ccccc2F)S1)C1CCCCC1 (stereo unspecified),i,i,i,-2,-6,i
CCCCCCC(C)n1cc(C(C)=O)c(=O)[nH]c1=O (stereo unspecified),i,100*,i,0,0,i
COC(=O)C1C=CC(OC2OC(COC(C)=O)C(OC(C)=O)C(OC(C)=O)C2OC(C)=O)n2c(=O)n(-c3ccccc3)c(=O)n21 (stereo unspecified),i,.,.,.,.,.
Cc1cc(-c2ccccc2)n[nH]1,i,i,i,-1,-2,i
CN(C)CCn1c(SCc2ccccc2C#N)nc2c(sc3ccccc32)c1=O,i,i,i,3,10*,i
O=C1NC(=O)/C(=C/c2cc3c(cc2Br)OCO3)S1,i,i,i,-3,3,i
SMILES,ANO1 activ,TMEM16A inh,CHT allo act,IMP-1 inhibitor,VIM-2 inhibitor,CHT inh
CC1CCN(CC(=O)Nc2ccc(S(=O)(=O)N3C(C)CCCC3C)cc2)CC1 (stereo unspecified),i,i,i,2,0,i
Cc1c(-c2cc[n+]([O-])cc2)oc2ccc(Br)cc2c1=O,.,i,i,-3,3,i
O=[N+]([O-])c1ccc(Cl)c(S(=O)(=O)Nc2ccc(-c3ccc(N4CCCC4)nn3)cc2)c1,i,i,i,.,.,i
COC(=O)c1ccc(C(=O)N2CCCC(Nc3ccc(C(C)C)cc3)C2)cc1 (stereo unspecified),i,i,i,-1,0,i
Cc1ccc(-c2c(NCCc3ccccc3)c(=O)c2=O)cc1,i,i,i,5.3*,-1,i
CC(=O)c1ccc(S(=O)(=O)N(C)CCCC(=O)NCc2ccc3c(c2)OCO3)cc1,-5.8*,.,.,.,.,.
CCC(C(=O)OCC(=O)Nc1cc(Cl)ccc1Cl)c1ccccc1 (stereo unspecified),i,25*,i,-1,2,i
O=C(O)C1CCCN1c1nc(-c2ccc(Cl)c(Cl)c2)cc(C(F)(F)F)n1 (stereo unspecified),i,.,.,.,.,.
Cc1ccc(SCc2cc(=O)[nH]c(Nc3nc(C)c4cccc(C)c4n3)n2)cc1,i,i,i,-4,-2,i
COc1cccc(NC(=O)[C@@H]2CCC(=O)N2C2OC(=O)c3ccccc32)c1 (stereo partly specified),i,i,i,1,0,i
CCCCn1c(O)c(N=Nc2ccccc2O)c2ccccc21,i,.,.,.,.,.
COC(=O)c1ccc(CSc2ccc3nnc(-c4cccc(F)c4)n3n2)o1,i,i,i,-3,8.4*,i
Cc1ccc(OCCOc2ccc(S(=O)(=O)N3CCCC3)cc2C(N)=O)cc1,i,.,.,.,.,.
CC(O)C(NS(=O)(=O)c1ccc2ccccc2c1)C(=O)OCC(=O)Nc1ccccc1OC(F)F (stereo unspecified),i,.,.,.,.,.
CC(Cc1ccccc1)NC(=O)CN1C(=O)c2ccccc2S1(=O)=O (stereo unspecified),i,i,i,-2,-2,i
CCCc1cc(=O)oc2cc(OCC(=O)N3CCN(C(=O)C4COc5ccccc5O4)CC3)ccc12 (stereo unspecified),i,i,i,-1,-2,i
COc1ccc2ccccc2c1-c1sc(Nc2ccccc2)n[n+]1-c1ccc(F)cc1,i,100*,i,-2,-3,i
